# What was measured:
# Format in all cases: functional
# Rattus norvegicus [1] = assay: Amount of nonesterified fatty acids in obese Zucker rats after 2 weeks of treatment at a dose of 10 mg/kg/day
# Summary of the method: (§1)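 Female Zucker fatty rats [Crl:(Zuc)-faBR], 10–12 weeks old (400–500 g), dosed once daily by oral gavage in 20% EtOH/80% PEG-200 for up to 14 days. After a 6-h fast, serum was taken pre-dose, at day 7 (orbital venous plexus, O2/CO2 anaesthesia) and at day 14 (cardiac puncture), stored at −80 °C, and assayed on a Hitachi 912 automatic analyzer. Mean ± SEM.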
# Rattus norvegicus [2] = assay: Amount of glucose in obese Zucker rats after 2 weeks of treatment at a dose of 100 mg/kg/day
# Summary of the method: (§2)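 Female Zucker fatty rats [Crl:(Zuc)-faBR], 10–12 weeks old (400–500 g), gavaged daily with vehicle (20% EtOH/80% PEG-200, 0.25% of body weight) or compound. After a 6-h fast, blood glucose was read by glucometer from tail-prick blood of unanesthetized rats before dosing and after 1 and 2 weeks. Values are mean ± SEM.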
# Rattus norvegicus [3] = assay: Amount of non-HDL-cholesterol in obese Zucker rats after 2 weeks of treatment at a dose of 100 mg/kg/day
# Summary of the method: (§3)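 Female Zucker fatty rats [Crl:(Zuc)-faBR], 10–12 weeks old (400–500 g), dosed once daily by oral gavage in 20% EtOH/80% PEG-200 (dose volume 0.25% of body weight). Rats were fasted 6 h and bled before dosing and at day 7 (orbital plexus), and at day 14 (cardiac puncture). Serum cholesterol fractions came from Superose 6 gel-filtration lipoprotein profiles (% peak area × serum total cholesterol). Values are mean ± SEM.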
# Rattus norvegicus [4] = assay: Amount of triglycerides in obese Zucker rats after 1 week of treatment at a dose of 10 mg/kg/day; summary of the method: as §1
# Rattus norvegicus [5] = assay: Amount of glucose in obese Zucker rats after 2 weeks of treatment at a dose of 30 mg/kg/day; summary of the method: as §2
# Rattus norvegicus [6] = assay: Amount of insulin in obese Zucker rats after 1 week of treatment at a dose of 3 mg/kg/day
# Summary of the method: (§4)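 Female obese Zucker rats [Crl:(Zuc)-faBR], 400–500 g, given daily oral gavage in 20% EtOH/80% PEG-200 for up to 14 days. After a 6-h fast, serum was collected pretreatment and at day 7 (orbital bleed) and day 14 (cardiac puncture) and stored at -80 °C. Insulin was measured by ELISA. Values are mean ± SEM.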
# Rattus norvegicus [7] = assay: Amount of glucose in obese Zucker rats after 1 week of treatment at a dose of 100 mg/kg/day; summary of the method: as §2
# Rattus norvegicus [8] = assay: Percent increase in HDL-cholesterol in obese Zucker rats after 1 week of treatment at a dose of 30 mg/kg/day
# Summary of the method: (§5)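 Female Zucker fatty rats [Crl:(Zuc)-faBR], 10–12 weeks, 400–500 g, acclimated 7 days on chow. Compound or vehicle (20% EtOH/80% PEG-200) given by daily oral gavage for 2 weeks, 0–100 mg/kg/day. After a 6 h fast, blood was taken before dosing, at 1 wk and at 2 wk. Serum lipids, NEFA and insulin (ELISA) were measured; glucose by glucometer. HDL/non-HDL-C came from Superose 6 gel-filtration profiles. Values are % change from pretreatment, mean ± SEM.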
# Rattus norvegicus [9] = assay: Percentage change of triglycerides in obese female Zucker rats after 1 week of pre-treatment at a dose of 100 mg/kg/day
# Summary of the method: (§6)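 Female Zucker fatty rats [Crl:(Zuc)-faBR], 10–12 weeks old (400–500 g), acclimated 7 days and fed rodent chow. Dosed once daily by oral gavage in 20% EtOH/80% PEG-200 (v/v), at 0.25% of body weight, for 2 weeks. Blood taken after a 6-h fast: orbital plexus before dosing and at day 7, cardiac puncture at day 14. Serum lipoprotein cholesterol measured by Superose 6 gel filtration with on-line cholesterol detection. Values are % change from pretreatment, mean ± SEM.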
# Rattus norvegicus [10] = assay: Amount of triglycerides in obese Zucker rats after 1 week of treatment at a dose of 0 mg/kg/day; summary of the method: as §1
# Rattus norvegicus [11] = assay: Amount of HDL-cholesterol in obese Zucker rats at pre-treatment at a dose of 10 mg/kg/day; summary of the method: as §3
# Rattus norvegicus [12] = assay: Amount of HDL-cholesterol in obese Zucker rats after 2 weeks of treatment at a dose of 10 mg/kg/day; summary of the method: as §3
# Rattus norvegicus [13] = assay: Amount of glucose in obese Zucker rats after 2 weeks of treatment at a dose of 0 mg/kg/day; summary of the method: as §2
# Rattus norvegicus [14] = assay: Amount of nonesterified fatty acids in obese Zucker rats at pre-treatment at a dose of 3 mg/kg/day; summary of the method: as §1
# Rattus norvegicus [15] = assay: Percent increase in HDL-cholesterol in obese Zucker rats after 2 weeks of treatment at a dose of 30 mg/kg/day; summary of the method: as §5
# Rattus norvegicus [16] = assay: Percent increase in HDL-cholesterol in obese Zucker rats after 1 week of treatment at a dose of 100 mg/kg/day; summary of the method: as §5
# Rattus norvegicus [17] = assay: Amount of triglycerides in obese Zucker rats after 2 weeks of treatment at a dose of 100 mg/kg/day; summary of the method: as §1
# Rattus norvegicus [18] = assay: Amount of non-HDL-cholesterol in obese Zucker rats at pre-treatment at a dose of 3 mg/kg/day
# Summary of the method: (§7)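 Female obese Zucker fatty rats [Crl:(Zuc)-faBR], 10–12 weeks old (400–500 g), on chow. Compound in 20% EtOH/80% PEG-200 (v/v) given by daily oral gavage. After a 6-h fast, serum was taken before dosing and at 7 days (orbital plexus), and at 14 days (cardiac puncture). Lipoprotein cholesterol came from Superose 6HR gel-filtration profiles × serum total cholesterol. Mean ± SEM.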
# Rattus norvegicus [19] = assay: Amount of HDL-cholesterol in obese Zucker rats after 1 week of treatment at a dose of 100 mg/kg/day; summary of the method: as §3
# Rattus norvegicus [20] = assay: Amount of non-HDL-cholesterol in obese Zucker rats after 1 week of treatment at a dose of 3 mg/kg/day; summary of the method: as §3
# Rattus norvegicus [21] = assay: Amount of triglycerides in obese Zucker rats after 1 week of treatment at a dose of 100 mg/kg/day; summary of the method: as §1
# Rattus norvegicus [22] = assay: Amount of non-HDL-cholesterol in obese Zucker rats after 2 weeks of treatment at a dose of 30 mg/kg/day; summary of the method: as §7
# Rattus norvegicus [23] = assay: Amount of triglycerides in obese Zucker rats at pre-treatment at a dose of 10 mg/kg/day; summary of the method: as §1
# Rattus norvegicus [24] = assay: Amount of non-HDL-cholesterol in obese Zucker rats after 1 week of treatment at a dose of 0 mg/kg/day; summary of the method: as §3
# Rattus norvegicus [25] = assay: Amount of nonesterified fatty acids in obese Zucker rats at pre-treatment at a dose of 30 mg/kg/day; summary of the method: as §1
# Rattus norvegicus [26] = assay: Amount of insulin in obese Zucker rats at pre-treatment at a dose of 3 mg/kg/day; summary of the method: as §4
# Rattus norvegicus [27] = assay: Amount of insulin in obese Zucker rats after 2 weeks of treatment at a dose of 30 mg/kg/day; summary of the method: as §4
# Rattus norvegicus [28] = assay: Amount of insulin in obese Zucker rats at pre-treatment at a dose of 100 mg/kg/day; summary of the method: as §4
# Rattus norvegicus [29] = assay: Amount of non-HDL-cholesterol in obese Zucker rats after 1 week of treatment at a dose of 10 mg/kg/day; summary of the method: as §3
# Rattus norvegicus [30] = assay: Amount of HDL-cholesterol in obese Zucker rats after 2 weeks of treatment at a dose of 3 mg/kg/day; summary of the method: as §3
# Rattus norvegicus [31] = assay: Percentage change of triglycerides in obese female Zucker rats after 2 weeks of pre-treatment at a dose of 100 mg/kg/day; summary of the method: as §6
SMILES,Activity (Rattus norvegicus [1]) [mg/dL],Activity (Rattus norvegicus [2]) [mg/dL],Activity (Rattus norvegicus [3]) [mg/dL],Activity (Rattus norvegicus [4]) [mg/dL],Activity (Rattus norvegicus [5]) [mg/dL],Activity (Rattus norvegicus [6]) [ng/mL],Activity (Rattus norvegicus [7]) [mg/dL],Activity (Rattus norvegicus [8]) [%],Change (Rattus norvegicus [9]) [%],Activity (Rattus norvegicus [10]) [mg/dL],Activity (Rattus norvegicus [11]) [mg/dL],Activity (Rattus norvegicus [12]) [mg/dL],Activity (Rattus norvegicus [13]) [mg/dL],Activity (Rattus norvegicus [14]) [mg/dL],Activity (Rattus norvegicus [15]) [%],Activity (Rattus norvegicus [16]) [%],Activity (Rattus norvegicus [17]) [mg/dL],Activity (Rattus norvegicus [18]) [mg/dL],Activity (Rattus norvegicus [19]) [mg/dL],Activity (Rattus norvegicus [20]) [mg/dL],other results
CC(C)(CO)CCCCC(=O)CCCCC(C)(C)CO,1,118,32,602,120,7.5,120,40,-54,1114,46,53,116,1.1,42,73,702,24,78,25,Activity (Rattus norvegicus [21]): 485 mg/dL; Activity (Rattus norvegicus [22]): 38 mg/dL; Activity (Rattus norvegicus [23]): 777 mg/dL; Activity (Rattus norvegicus [24]): 36 mg/dL; Activity (Rattus norvegicus [25]): 1.4 mg/dL; Activity (Rattus norvegicus [26]): 8.8 ng/mL; Activity (Rattus norvegicus [27]): 9.8 ng/mL; Activity (Rattus norvegicus [28]): 9.6 ng/mL; Activity (Rattus norvegicus [29]): 21 mg/dL; Activity (Rattus norvegicus [30]): 39 mg/dL; Change (Rattus norvegicus [31]): -29%
CC(C)(CCCCC(=O)CCCCC(C)(C)C(=O)O)C(=O)O,1.5,122,22,692,118,10.7,113,56,-75,1333,37,39,118,1.5,47,74,440,32,66,24,Activity (Rattus norvegicus [21]): 383 mg/dL; Activity (Rattus norvegicus [22]): 43 mg/dL; Activity (Rattus norvegicus [23]): 1143 mg/dL; Activity (Rattus norvegicus [24]): 43 mg/dL; Activity (Rattus norvegicus [25]): 1.4 mg/dL; Activity (Rattus norvegicus [26]): 10.4 ng/mL; Activity (Rattus norvegicus [27]): 8.5 ng/mL; Activity (Rattus norvegicus [28]): 8.1 ng/mL; Activity (Rattus norvegicus [29]): 26 mg/dL; Activity (Rattus norvegicus [30]): 33 mg/dL; Change (Rattus norvegicus [31]): -69%
CC(C)(CCCCCC(=O)CCCCCC(C)(C)C(=O)O)C(=O)O,0.95,105,3,553,130,10,92,156,-93,1119,86,138,120,1.3,235,51,78,22,100,23,Activity (Rattus norvegicus [21]): 69 mg/dL; Activity (Rattus norvegicus [22]): 30 mg/dL; Activity (Rattus norvegicus [23]): 863 mg/dL; Activity (Rattus norvegicus [24]): 29 mg/dL; Activity (Rattus norvegicus [25]): 1.3 mg/dL; Activity (Rattus norvegicus [26]): 8.6 ng/mL; Activity (Rattus norvegicus [27]): 7.7 ng/mL; Activity (Rattus norvegicus [28]): 11.9 ng/mL; Activity (Rattus norvegicus [29]): 22 mg/dL; Activity (Rattus norvegicus [30]): 77 mg/dL; Change (Rattus norvegicus [31]): -94%

# From ChEMBL document CHEMBL1137992, “Long hydrocarbon chain keto diols and diacids that favorably alter lipid disorders in vivo” (J Med Chem, 2004)
